Values after ≈ are worked out from the molar mass of the structure shown.

The subject of one assay is MDCK. Nature of the assay: Antiviral activity against influenza A virus (NY/83/5) in Madin Darby canine kidney (MDCK) cell culture. As to conditions: Canis lupus familiaris, read-out: ID50 (the source's name). It counts as functional. The gist of the method:
(§1)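 Confluent MDCK monolayers were given compound in serial 2-fold dilutions, then infected with 100 TCID50 of virus and incubated at 35 °C for 48 h. Cells were fixed, stained and scored microscopically for cytopathic effect. The dose giving 50% inhibition of CPE was read when infected controls just reached 100% CPE, in ng/mL, as the mean ± SD of at least three determinations.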
For `CC(N)C12CC3CC(CC(C3)C1O)C2` (stereo not given), the IC50 turned out to be 0.101 µg/mL (≈ 0.517 µM).

As for `NC12CC3CC(CC(C3)C1)C2` [AMANTADINE], the IC50 is 0.08 µg/mL (≈ 0.529 µM).

`CC(N)C12CC3CC(CC(C3)C1)C2` (stereo not given) [RIMANTADINE]: the IC50 is 0.012 µg/mL (≈ 0.0669 µM).

With `CC(N)C12CC3CC(CC(O)(C3)C1)C2` (stereo not given) [3-HYDROXYRIMANTADINE], the IC50 was determined as 4 µg/mL (≈ 20.5 µM).

For the molecule `CC(N)C12CC3CC(C1)C(O)C(C3)C2` (stereo not given), the IC50 came out at 0.804 µg/mL (≈ 4.12 µM).

For another assay, the system named is MDCK. The experiment in a line: Antiviral activity against influenza A virus (Taiwan) in Madin Darby canine kidney (MDCK) cell culture. It counts as functional. The conditions noted are these: Canis lupus familiaris, read-out: ID50 (the source's name). The gist of the method:
as §1
Turning to `CC(N)C12CC3CC(CC(C3)C1O)C2` (stereo not given), the IC50 was 0.16 µg/mL (≈ 0.819 µM).

With `NC12CC3CC(CC(C3)C1)C2` [AMANTADINE], the IC50 turned out to be 0.116 µg/mL (≈ 0.767 µM).

With `CC(N)C12CC3CC(CC(C3)C1)C2` (stereo not given) [RIMANTADINE], the IC50 amounted to 0.0098 µg/mL (≈ 0.0547 µM).

Take `CC(N)C12CC3CC(CC(O)(C3)C1)C2` (stereo not given) [3-HYDROXYRIMANTADINE]: the IC50 was found to be 5.4 µg/mL (≈ 27.6 µM).

For the molecule `CC(N)C12CC3CC(C1)C(O)C(C3)C2` (stereo not given), the IC50 was 1.5 µg/mL (≈ 7.68 µM).

The subject of another assay is MDCK. The experiment in a line: Antiviral activity against influenza A virus (Mississippi) in Madin Darby canine kidney (MDCK) cell culture. It counts as functional. As to conditions: Canis lupus familiaris, read-out: ID50 (the source's name). The gist of the method: as §1
Take `CC(N)C12CC3CC(CC(C3)C1O)C2` (stereo not given): the IC50 came to 0.15 µg/mL (≈ 0.768 µM).

Turning to `NC12CC3CC(CC(C3)C1)C2` [AMANTADINE], the IC50 worked out at 0.113 µg/mL (≈ 0.747 µM).

For `CC(N)C12CC3CC(CC(C3)C1)C2` (stereo not given) [RIMANTADINE], the IC50 is 0.021 µg/mL (≈ 0.117 µM).

`CC(N)C12CC3CC(CC(O)(C3)C1)C2` (stereo not given) [3-HYDROXYRIMANTADINE]: the IC50 is 6.7 µg/mL (≈ 34.3 µM).

Take `CC(N)C12CC3CC(C1)C(O)C(C3)C2` (stereo not given): the IC50 worked out at 3.4 µg/mL (≈ 17.4 µM).

The record behind these values is ChEMBL document CHEMBL1124847, “Synthesis and antiviral activity of metabolites of rimantadine” (1990).
